# Source: the EternaBench riboswitch data
# Tested on: MS2 coat protein
# Assay: apparent Kd, MS2 coat protein; higher = weaker binding; RNA-MaP array; FMN 200 µM where present
# How it was run: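 On Illumina sequencing-chip clusters, designs were transcribed by stalled E. coli RNA polymerase and titrated with SNAP-549-labelled MS2 coat protein (0.7 or 1.5 nM, doubling to 3 µM), without and then with constant ligand, in 100 mM Tris-HCl pH 7.5, 80 mM KCl, 4 mM MgCl2, BSA, DTT, yeast tRNA and Tween-20. Apparent Kd is the median of filtered per-cluster curve fits to green signal normalised to red-channel RNA signal and control-cluster median Fmax.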
# [1] = designed as: ON switch for flavin mononucleotide, no ligand
# [2] = ligand present: flavin mononucleotide, designed as: ON switch for flavin mononucleotide
# [3] = designed as: OFF switch for flavin mononucleotide, no ligand
# [4] = ligand present: flavin mononucleotide, designed as: OFF switch for flavin mononucleotide
Sequence,apparent Kd [1] [nM],apparent Kd [2] [nM],apparent Kd [3] [nM],apparent Kd [4] [nM]
CGGAAUUGUACAGGAUAUGAGGGUGCCUGAGCCUCAGAAGGGUAGACCGACAUGAGGAUCACCCAUGUAUGUGGAUAACGUCCG,75.5,336,–,–
UUGGACGUCGUACGAUAUGUAGGAUAUUCCUACAUGAGGAUCACCCAUGUUGACAUGGAAGAAGGACAGAAGGACGAUGUCCAU,151,5.61,–,–
AACAGUACAGGAUAUACAUGAGGAUCACCCAUGUGAUAAUUAAGUGGCGUACCACAAAGUAGAAGGGUACUGGA,–,–,37.9,153
AAUUAUUUAUGAGGAUAUUGUGGUGAAACACCACAAGAAGGCAUGAUACACAUGAGGAUCACCCAUGUGAGCCUGAUGCAUAUA,–,–,17.2,28.4
AUGCUUUUUGUAGGAUAUACAUUUUGUACGUAUGUAGAAGGACAUGAGGAUCACCCAUGUAAAUAAAUAUUAAAUAUCAUACUU,–,–,54.6,39.6
GUUAAGGUAGGAUAUACGAUAAUAUAGGGUAGAUAUAUAACACAUGAGGAUCACCCAUGUAGAAGGACCAAUUG,–,–,30.2,85.7
AGAAAACAUGAGGAUCACCCAUGUAGAAAUAUGGGAGGAUAUACAAAGACGAAAGUCAAGGUAGAAGGCCUAAAGA,86.7,27.4,–,–
CCAUAUAAAUAAGGAUAUUAAGUUGAUUAUCCUCAAACAUGAGGAUCACCCAUGUAUAGUCUUAUUAAGAAGGUAUAGUGUUGG,608,545,–,–
GAAUAAUAGAUCCAAUAUAUCUACAUGAGGAUCACCCAUGUGCAGGAUAUGCUAAAAUUUAAUAAGCAGAAGGGCAAGAACGGC,–,–,54.7,138
AAUUCAAACAGAGGAUAUUGUUUAUCUCUAUUGCAAGAAGGCUGAUCUUACUACCCACUUAUGAAACAUGAGGAUCACCCAUGU,34.6,30.1,–,–
CAUAGUAAUUAGGAUAUCUGCCGGCUGAACCGAGGAGAAGGGAUUACAUGAGGAUCACCCAUGUGGUCCUAAGA,–,–,17,18.7
GUUGAAGUCACAGGAUAUACGUCGUCUGUUGCCGUAGAAGGGUGAACUCAGCCUGACCGUGACAUGAGGAUCACCCAUGUGACC,15.3,19.6,–,–
AUUUUGUGAGGAUAUGUGGCUUCGAUCGUGAAAACGAGGCUACAGAAGGCACAUGAGGAUCACCCAUGUUCCUA,–,–,20.5,169
GUCAGCUCGUGAGGAUAUACAACACUACUUCGGCAGUGUAUUAAGAUCACAUGAGGAUCACCCAUGUAGAAGGCACGAGCUGAU,–,–,14,228
AGUUCUUGUGAAGGAUAUACGGCGGGUCGCGCAGUAGAAGGUCACAUGAGGAUCACCCAUGUCGACAUUGUGCAGUAUCGACAA,–,–,82.9,465
UCAACCGGCGCCGGUUAAACAUGAGGAUCACCCAUGUACUCCAGAAGGCCGCCCAAGAACGGAGUGGAGGAUAUGGAGGUUCUC,45.1,28.7,–,–
CUAGCAACAUGAGGAUCACCCAUGUAGGAUAUCGCUAUUGUAAUCAUGAAACAUGAUUACAAUAGCGAGAAGGACAUAUGCUAU,–,–,8.33,9.83
UUAACAUGAGGAUCACCCAUGUCGUGCAAGAUGAGUUCUGGUGAGGAUAUACAUGGUAAAGAACUGUAGAAGGCACUGGGUACA,290,139,–,–

Sequence,apparent Kd [1] [nM],apparent Kd [2] [nM],apparent Kd [3] [nM],apparent Kd [4] [nM]
GUUGUGUAUGUAGGAUAUGCGAAGCAAAGCUUCGCAGAAGGACAUGAGGAUCACCCAUGUAUUGCGGUCUGCGUUCAGAUCGCU,–,–,43.5,181
AAGCUGUGAGGAUAUACAUGAGGAUCACCCAUGUUAAGGAAGUCUUGGUUAAUUUGGAGUAGAAGGCGCUUAUU,–,–,30.9,25.5
AGCUGUGGCCGAGGAUAUCUAAUAUCUCAAACCGAAAUAUAAUCGGACAUGAGGAUCACCCAUGUAGAGAAGGCGGUCUCAGCA,–,–,31.1,85
CAUGUGUAAGGAUAUGACAAUGGUAUCUUCGGAUACCAUUGUCAGAAGGUACAUGAGGAUCACCCAUGUACAUC,–,–,14.3,16.8
UGUUUUCAUGUAGGAUAUGCUUGUCGUAGAUACGCAGAAGGACAUGAGGAUCACCCAUGUUAAUGCGACAGAGUUUAGAUUCUU,–,–,17.5,31.9
GCGUGUCAUGUAGGAUAUGACACAGGAAACUGGUCAGAAGGACAUGAGGAUCACCCAUGUAAAAUGUUCAAGAAUAACGCAUGC,–,–,40.6,137
AUAUCUCUGUAAGGAUAUAGAUGGUGUACGCCUCCGACAUGAGGAUCACCCAUGUUAUAUUUUGUCUAGAAGGUACAGUGUCGG,389,222,–,–
UAUAAUAUUAUAGGAUAUGGAUACGAUGCGUAUCCAGAAGGGUGAUUAUAAUAUAAUCUAUACAUGAGGAUCACCCAUGUUUAU,301,121,–,–
UGGUCAUCAUCAGGAUAUUAACAUGGGCUACAUUAAGAAGGGAUAGUGAGAUACGAACUGAACGCACAUGAGGAUCACCCAUGU,39.6,26.5,–,–
AAAUUUAACGAAGGAUAUACUAACAUGAGGAUCACCCAUGUGUGCUUUGUGUUGCUGAAAUUCGGGUAGAAGGUCGUAUACAUA,–,–,82.8,118
GGGAUAAGGCAGAAGGACAUGAGGAUCACCCAUGUAGGAUAUGCCUACAUCCGCAUCUUAGGUCUCGCUCUGUCGCGACCCUCU,8.99,5.29,–,–
GGUACUCAAAGAGUACCAAUACGAACAUGAGGAUCACCCAUGUAGGAUAUGCUACUCAAAGAGUAGCAGAAGGAUAUGAUGUAU,–,–,39.7,44.9
UUACAUACAAAGGUACAUGAGGAUCACCCAUGUUUGUUGGGAAGAAGGGUAACAGUACUACAUAUAUAGGAUAUUUCACAAAUA,122,86.6,–,–
GGUGUGCAGCAGGAUAUCCAUCCGCGGUAUGGUGGAGAAGGGCUGACAUGAGGAUCACCCAUGUGCGUCCUAGG,–,–,40.3,133
CGUGCGUAUGUGAGGAUAUGCUGGUCCUUGGAUCGGCAGAAGGCACAUGAGGAUCACCCAUGUGGUGUCGUACG,–,–,351,22.9
AGUUGGCGAGGAUAUACAUGAGGAUCACCCAUGUGAAAUAUAAUAGUGAGGAAGAAAAGUAGAAGGCGCUGACA,–,–,48.3,281
AGCAUGCAGUAGGAUAUCGAUCCGCAAUAUGAACGAGAAGGACUGACAUGAGGAUCACCCAUGUGCGUCCUAGG,–,–,16.5,19.7
CGCUGUCAUGCAGGAUAUGCAUUGGAUUACAAUGCAGAAGGGCGAUUACAUGAGGAUCACCCAUGUGUAGACAGUGAAGAAGAG,415,34.4,–,–
